Assay: Pharmacokinetic study after single oral dose in rabbits
Assay type: in vivo
Details: male, rabbit, plasma, 2.58 mg/kg
In short: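 Twelve healthy fasted male rabbits (≈1.5 kg), 12 h fast, two groups. Single oral dose suspended in CMC: 2.58 mg/kg parent drug, or 6.45 mg/kg conjugate (2.58 mg/kg drug-equivalent). Water after 1 h. Plasma deproteinised with acetonitrile and filtered, then HPLC-UV at 248 nm (acetonitrile:water 50:50, isocratic, 1 mL/min) against a 1–50 μg/mL standard curve. AUC by linear trapezoidal method.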

Structure (SMILES): CC(C(=O)O)c1ccc(-c2ccccc2)c(F)c1 (stereo not shown) [Standard FLB, 2-(3-fluoro-4-phenylphenyl)propionic acid]
- AUC(0-inf): 190 ± 4 µg·h/mL
- Cmax: 37300 ng/mL
- half-life: 4.6 ± 0.19 h
- k el: 4.17e-05 s⁻¹

— article PMC7335720 (Saudi Pharmaceutical Journal : SPJ, 2020)
